Laboratory results from PubChem BioAssay AID504597 (Broad Institute, 2011).

System: U2OS HRE-luciferase reporter, luminescence, HIF activation
Experiment: hypoxia pathway transcriptional activation in cells – U2OS cells, luminescence, dry powder, set 9, dose response (AID 504597)
How it was run: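 System: U2OS cells carrying 3×HRE-luciferase reporter / Amount: 6,000 cells/well / Measured by: Steady-Glo luciferase luminescence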

Row | SMILES | AC40 [µM]
1 | c1ccc(-c2ccc(CNc3nc(-c4ccccn4)nnc3-c3ccccc3)cc2)cc1 | 0.461
2 | c1ccc(-c2cccc(CNc3nc(-c4ccccn4)nnc3-c3ccccc3)c2)cc1 | 0.816
3 | CC(C)(C)CCNc1nc(-c2ccccn2)nnc1-c1ccccc1 | 1.02
4 | Clc1cccc(CNc2nc(-c3ccccn3)nnc2-c2ccccc2)c1 | 1.48
5 | CC(C)(C)c1ccc(CNc2nc(-c3ccccn3)nnc2-c2ccccc2)cc1 | 0.546
6 | c1ccc(CCNc2nc(-c3ccccn3)nnc2-c2ccccc2)cc1 | 3.21
